Shown are actives, neighbours in structure and some others; about 2.7% of the full set was active somewhere.
Yeast lifespan up: extends the lifespan of yeast | S. cerevisiae growth with nicotinamide, OD615; deaD strain in restrictive glucose medium | inhibition of the nicotinamide effect, % at 10 µM | 130,000 tested, 0.68% active;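 active = inhibition above a set limit, placed 3 SD over the median of all compounds, cut at about 26% in these data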;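 also: 0% = nicotinamide-treated wells and 100% = cells grown without nicotinamide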
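Assay system: engineered S. cerevisiae DeaD replicative-lifespan strain, galactose-grown log-phase cells; Buffer or medium: CSMM-D glucose medium, restrictive; Probe or stimulus: nicotinamide 1.5 mM; Compound: single dose 10 µM compound, 0.25% DMSO; Schedule: 4 h preincubation then 48 h treatment at 30 °C; Technique: OD615 measurement.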
RAM inhibit: yeast RAM network inhibition | S. cerevisiae dse1pr::URA3 reporter, 5-FOA growth OD615, 2 d; analog-sensitive cbk1-as2 kinase mutant strain | 190,000 tested, 1.8% active | AID 868 | inhibition, % at 50 µM;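 active = inhibition above a set limit, 3 SD over mean compound inhibition, cut at about 8.4% in these data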;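 also: 0% = DMSO-only wells with no growth and 100% = 10 µM 1-NA-PP1 full growth; inhibition rescues growth on 5-FOA so higher OD means more RAM inhibition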
Yeast growth inh: reduces growth of yeast BB579 in restrictive medium | S. cerevisiae BB579 growth, OD615, 48 h | inhibition, % at 10 µM | 140,000 tested, 0.51% active;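 active = inhibition above a set limit, 3 SD over the mean compound inhibition, cut at about 44% in these data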
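test system = yeast BB579 (DeaD) | buffer or medium = restrictive CSMM-D medium | doses = single compound dose of 10 µM, 0.25% DMSO final | times = 4 h preincubation and 48 h exposure at 30 °C | technique = culture absorbance at 615 nm | benchmarks = amphotericin B 10 µg/mL, positive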
Phagocyt inh: blocks phagocytosis by macrophages | J774A.1 macrophage IgG-bead phagocytosis, imaging | inhibition, % at 5 µM | 110,000 tested, 0.07% active;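 active = inhibition above the mean of the plate negative controls plus 5 SD, cut at about 13% in these data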;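 also: phagocytic index as fraction of beads internalized from green versus red external bead signal; plate controls were DMSO negative control for no effect and cytochalasin-D positive control for full effect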
An asterisk follows results filed as active.

Results for CCOc1cccc(N2C(=O)CC(NCc3ccc(S(N)(=O)=O)cc3)C2=O)c1 (configuration not stated) ?
Yeast lifespan up: -1; RAM inhibit: -2; Yeast growth inh: -42; Phagocyt inh: 0

How did COc1ccc(N(CC(=O)N2CCc3ccccc32)S(=O)(=O)c2c(C)nn(C)c2C)cc1 do in these assays?
Yeast lifespan up: -6; RAM inhibit: 8.9*; Yeast growth inh: -12

How did O=c1c2c3c(sc2nc(NCCO)n1CCc1ccccc1)CCCCC3 do in these assays?
Yeast lifespan up: -10; RAM inhibit: 6; Yeast growth inh: -9; Phagocyt inh: -5

How did Cc1cc(=O)oc2cc(OCCSc3nnc(-c4ccccc4)o3)ccc12 do in these assays?
Yeast lifespan up: -3; RAM inhibit: 11*; Yeast growth inh: -7; Phagocyt inh: -2

What do the screens show for `O=C(O)CSc1nc(-c2ccccc2)nc2c1oc1ccccc12`?
Yeast lifespan up: -9; RAM inhibit: 9.8*; Yeast growth inh: -33; Phagocyt inh: -1

How did CC1(C)Nc2ccc(O)cc2-c2c1ssc2=S do in these assays?
Yeast lifespan up: -6; RAM inhibit: 2; Yeast growth inh: -23

What do the screens show for `CCc1ccc(-c2csc(NC(=O)C3CCCO3)c2C(=O)OC(C)C)cc1` (configuration not stated)?
Yeast lifespan up: -14; RAM inhibit: 10*; Yeast growth inh: -36; Phagocyt inh: -1

How did COc1ccccc1Cn1c(SCC(N)=O)nc2c(oc3ccccc32)c1=O do in these assays?
RAM inhibit: 3

How did O=[N+]([O-])c1ccc(COc2ccc(-c3[nH]ncc3-c3ccccc3)c(O)c2)cc1 do in these assays?
Yeast lifespan up: 7; RAM inhibit: 6; Yeast growth inh: -1; Phagocyt inh: -5

How did CS(=O)(=O)N(Cc1ccc(Cl)cc1)c1ccc(C(=O)NCCC2=CCCCC2)cc1 do in these assays?
Yeast lifespan up: -11; RAM inhibit: 9.8*; Yeast growth inh: -28; Phagocyt inh: 2

How did CCSc1nnc(NC(=O)c2ccccn2)s1 do in these assays?
Yeast lifespan up: -10; RAM inhibit: -2; Yeast growth inh: 97*; Phagocyt inh: -5

What do the screens show for `COc1cc(S(=O)(=O)N(Cc2cccnc2)Cc2ccco2)ccc1-n1cnnn1`?
Yeast lifespan up: -11; RAM inhibit: 1; Yeast growth inh: -51

What do the screens show for `Cn1c(N)c(C(=O)CSc2nc(N)cc(N)n2)c(=O)n(C)c1=O`?
RAM inhibit: 2

What do the screens show for `CC1=C(/C=C/C(=O)O)C(C)(C)CCC1`?
Yeast lifespan up: 28*; RAM inhibit: -1; Yeast growth inh: -2; Phagocyt inh: -2

What do the screens show for `CCn1c(=O)cc(OCC(=O)NCCc2cccc(C)c2)c2ccccc21`?
RAM inhibit: 4

How did CCCCCCCOC(=O)C[N+](C)(C)CCOC1CC2CCC1(C)C2(C)C (configuration not stated) do in these assays?
Yeast lifespan up: -12; RAM inhibit: -3; Yeast growth inh: 100*; Phagocyt inh: 2

What do the screens show for `CCOC(=O)c1ccc(S(=O)(=O)N2CCC(C(=O)O)CC2)cc1`?
Yeast lifespan up: -8; RAM inhibit: 2; Yeast growth inh: -49; Phagocyt inh: -1

What do the screens show for `CC(C)(C)c1ccc(C(=O)Nc2cccc([N+](=O)[O-])c2)cc1`?
Yeast lifespan up: -4; RAM inhibit: 2; Yeast growth inh: -53; Phagocyt inh: 0

What do the screens show for `O=C(Nc1ccccc1)C1=C[C@@H](C2CCCCC2)C[C@@H](OCCCCO)O1`?
RAM inhibit: 5

How did Cc1ncccc1C(=O)N1CCCC(CNC(=O)C2(c3ccc(Cl)cc3)CC2)C1 (configuration not stated) do in these assays?
RAM inhibit: 0

How did Cc1cc2ccc(C)c(C)c2nc1SCC(=O)c1cccs1 do in these assays?
Yeast lifespan up: -7; RAM inhibit: 8.6*; Yeast growth inh: -72; Phagocyt inh: 0

What do the screens show for `CC(=O)Nc1ccccc1OCc1cnc(Cl)s1`?
RAM inhibit: 0

What do the screens show for `O=C(OCc1ccc([N+](=O)[O-])cc1)C1CCN(S(=O)(=O)c2ccccc2)CC1`?
Yeast lifespan up: 0; RAM inhibit: 9.1*; Yeast growth inh: -28; Phagocyt inh: -9

Results for COc1ccc(S(N)(=O)=O)cc1C(=O)NCCCN1CCN(c2ccc(C)cc2)CC1 ?
Yeast lifespan up: 58*; RAM inhibit: 0; Yeast growth inh: -22

Results for COc1ccc(-n2cc3c(-c4cccc(Br)c4)nnc(C)c3n2)cc1 ?
Yeast lifespan up: -3; RAM inhibit: 11*; Yeast growth inh: -17
